Results on 1 molecule are retold here after ChEMBL document CHEMBL5653623 (J Pharmacol Exp Ther, 2015).

Data set [1] is described as follows: Effect on spontaneous locomotor activity in C57Bl/6 mouse assessed as rearing behaviour administered for 11 days by truScan photo beam activity system analysis. Type of data set: toxicity. The settings on record: in vivo, 264 h, time 11 day. The method in brief:
(§1)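 Male C57Bl/6 mice, singly housed on a reversed 12 h light cycle, were fed diet formulated to give 3, 10, 30, 60 or 120 mg/kg/day (assumes 3 g/day intake) or untreated diet for 11 days. Body weight and food intake were monitored. Spontaneous locomotion and rearing were recorded over 60 min. On day 11, mice were euthanized 4, 8 or 24 h after dark onset and plasma and brain drug levels measured; n = 5 per group.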

Data set [2] in a line: Inhibition of adenosine transporter (unknown origin). Details: species or system Homo sapiens. The method in brief:
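Radioligand binding selectivity screen was run at 10 μM, mean of three determinations. Where inhibition exceeded 50%, full concentration-displacement curves were run in triplicate and IC50 was obtained by nonlinear least-squares regression.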

Data set [3] has as its target Leucine-rich repeat serine/threonine-protein kinase 2 (Mus musculus) (UniProt Q5S006). As to the kind of experiment: In vivo inhibition of LRRK2 in 20 weeks old MitoPark mouse kidney assessed as reduction in pSer935 LRRK2 level at 30 mg/kg/day administered for 15 weeks by Western blotting analysis. Type of data set: functional, organism-based. Summed up:
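MitoPark mice on drug-containing diet targeted to 30 mg/kg/day from 5 weeks of age, with the diet reformulated every 3 weeks to hold the target. Untreated-diet MitoPark and wild-type littermate controls. Killed by CO2 at 20 weeks of age. Lung and kidney taken from 5 mice per group for pSer935 and total LRRK2 immunoblots.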
Background: A western blot detects proteins with antibodies after separation by electrophoresis.

The nature of data set [4]: Unbound fraction in C57Bl/6 mouse brain. Type of data set: ADME, tissue-based. Summed up:
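Plasma and brain binding were determined by equilibrium dialysis at 1 μM.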

Data set [5] can be described thus: Cmax in C57Bl/6 mouse at 2 mg/kg, iv measured after 480 mins by LC-MS/MS analysis. Type of data set: ADME, organism-based. The settings on record: in vivo. The method in brief:
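Male C57Bl/6 mice (20-25 g) given a single IV dose (2 mg/kg) or oral dose (10 mg/kg). Blood was sampled at 5, 15, 30, 60, 120, 240, 360 and 480 min and plasma prepared by centrifugation. Plasma drug levels were measured by LC/MS/MS. Values are mean (CV%), N=3.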

Data set [6] concerns Mus musculus. As to the kind of experiment: Effect on histological changes in 20 weeks old MitoPark mouse kidney assessed as kidney darkening at 30 mg/kg/day administered for 15 weeks by hematoxylin and eosin staining based microscopic analysis. Type of data set: functional, organism-based. The method in brief: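 MitoPark mice were fed diet targeting 30 mg/kg/day or vehicle for 15 weeks and euthanized at 20 weeks of age (n=5/group). Kidney and lung were fixed in 10% neutral buffered formalin, paraffin-embedded, sectioned at 5 µm, H&E-stained and examined microscopically.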

In data set [7] the target is T1, Dual specificity protein kinase TTK (Homo sapiens, UniProt P33981).
T1 sequence (P33981 whole entry): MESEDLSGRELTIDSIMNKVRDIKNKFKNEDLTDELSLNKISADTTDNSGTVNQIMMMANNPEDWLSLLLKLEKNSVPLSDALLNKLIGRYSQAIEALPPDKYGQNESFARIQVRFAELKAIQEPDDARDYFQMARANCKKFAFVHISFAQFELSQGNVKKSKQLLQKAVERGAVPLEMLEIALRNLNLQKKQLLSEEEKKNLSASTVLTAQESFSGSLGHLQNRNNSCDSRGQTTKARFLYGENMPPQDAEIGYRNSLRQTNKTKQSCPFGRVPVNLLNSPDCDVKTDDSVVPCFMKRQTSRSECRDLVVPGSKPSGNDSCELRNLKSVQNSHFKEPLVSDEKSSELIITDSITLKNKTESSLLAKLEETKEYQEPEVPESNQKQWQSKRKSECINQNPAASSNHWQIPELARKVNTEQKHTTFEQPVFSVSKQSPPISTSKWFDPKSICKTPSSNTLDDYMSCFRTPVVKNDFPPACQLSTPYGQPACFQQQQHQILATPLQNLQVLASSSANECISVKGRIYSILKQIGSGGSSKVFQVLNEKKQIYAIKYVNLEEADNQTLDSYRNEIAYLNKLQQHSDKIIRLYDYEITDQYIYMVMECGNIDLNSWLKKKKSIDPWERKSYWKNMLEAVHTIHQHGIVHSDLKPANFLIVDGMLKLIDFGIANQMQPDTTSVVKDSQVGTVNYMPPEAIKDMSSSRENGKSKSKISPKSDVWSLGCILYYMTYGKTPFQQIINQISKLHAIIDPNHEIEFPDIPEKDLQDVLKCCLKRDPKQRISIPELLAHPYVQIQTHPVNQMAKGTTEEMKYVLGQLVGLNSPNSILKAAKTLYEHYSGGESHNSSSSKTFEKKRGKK
As to the kind of experiment: Inhibition of TTK (unknown origin).

The test system of data set [8] is Mus musculus. As to the kind of experiment: Effect on behavioral changes in 14 weeks old MitoPark mouse striatum assessed as dopamine level at 30 mg/kg/day by HPLC analysis. Type of data set: functional. The method in brief: (§2)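 Striatum from MitoPark mice on diet targeting 30 mg/kg/day or vehicle diet (wild-type littermate controls) was homogenized by sonication in 0.1 M acid at 0.1 g/mL. Samples were held 60 min at 4 °C and centrifuged. Dopamine, DOPAC and HVA were measured by HPLC with electrochemical detection against a 3,4-DHBA internal standard and standard curves. Mean ± SEM.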

Data set [9] in a line: Unbound brain concentration in C57Bl/6 mouse at 30 mg/kg, po administered for 1 hr. Particulars: in vivo. Type of data set: ADME, organism-based.
Data set [10] in a line: Toxicity in C57Bl/6 mouse assessed as change in body weight measured after 11 days. Particulars: in vivo, 264 h, time 11 day. Summed up: as §1
For data set [11], the target named is Leucine-rich repeat serine/threonine-protein kinase 2 (Mus musculus) (UniProt Q5S006). As to the kind of experiment: In vivo inhibition of LRRK2 in C57Bl/6 mouse kidney assessed as total LRRK2 protein level administered for 11 days and measured after 4 hrs by Western blotting analysis. Particulars: dose 3-120 mg/kg, time 11.0 day. Type of data set: functional, organism-based. The method in brief: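 Same 11-day in-diet design in male C57Bl/6 mice: 3-120 mg/kg/day or untreated diet, killed 4, 8 or 24 h after dark-cycle onset, n = 5 per group. Kidneys dissected for Western blot of pSer935 and total LRRK2, with total LRRK2 detected by MJFF-2 antibody.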
Chain of Leucine-rich repeat serine/threonine-protein kinase 2 (Mus musculus) (Q5S006 whole entry): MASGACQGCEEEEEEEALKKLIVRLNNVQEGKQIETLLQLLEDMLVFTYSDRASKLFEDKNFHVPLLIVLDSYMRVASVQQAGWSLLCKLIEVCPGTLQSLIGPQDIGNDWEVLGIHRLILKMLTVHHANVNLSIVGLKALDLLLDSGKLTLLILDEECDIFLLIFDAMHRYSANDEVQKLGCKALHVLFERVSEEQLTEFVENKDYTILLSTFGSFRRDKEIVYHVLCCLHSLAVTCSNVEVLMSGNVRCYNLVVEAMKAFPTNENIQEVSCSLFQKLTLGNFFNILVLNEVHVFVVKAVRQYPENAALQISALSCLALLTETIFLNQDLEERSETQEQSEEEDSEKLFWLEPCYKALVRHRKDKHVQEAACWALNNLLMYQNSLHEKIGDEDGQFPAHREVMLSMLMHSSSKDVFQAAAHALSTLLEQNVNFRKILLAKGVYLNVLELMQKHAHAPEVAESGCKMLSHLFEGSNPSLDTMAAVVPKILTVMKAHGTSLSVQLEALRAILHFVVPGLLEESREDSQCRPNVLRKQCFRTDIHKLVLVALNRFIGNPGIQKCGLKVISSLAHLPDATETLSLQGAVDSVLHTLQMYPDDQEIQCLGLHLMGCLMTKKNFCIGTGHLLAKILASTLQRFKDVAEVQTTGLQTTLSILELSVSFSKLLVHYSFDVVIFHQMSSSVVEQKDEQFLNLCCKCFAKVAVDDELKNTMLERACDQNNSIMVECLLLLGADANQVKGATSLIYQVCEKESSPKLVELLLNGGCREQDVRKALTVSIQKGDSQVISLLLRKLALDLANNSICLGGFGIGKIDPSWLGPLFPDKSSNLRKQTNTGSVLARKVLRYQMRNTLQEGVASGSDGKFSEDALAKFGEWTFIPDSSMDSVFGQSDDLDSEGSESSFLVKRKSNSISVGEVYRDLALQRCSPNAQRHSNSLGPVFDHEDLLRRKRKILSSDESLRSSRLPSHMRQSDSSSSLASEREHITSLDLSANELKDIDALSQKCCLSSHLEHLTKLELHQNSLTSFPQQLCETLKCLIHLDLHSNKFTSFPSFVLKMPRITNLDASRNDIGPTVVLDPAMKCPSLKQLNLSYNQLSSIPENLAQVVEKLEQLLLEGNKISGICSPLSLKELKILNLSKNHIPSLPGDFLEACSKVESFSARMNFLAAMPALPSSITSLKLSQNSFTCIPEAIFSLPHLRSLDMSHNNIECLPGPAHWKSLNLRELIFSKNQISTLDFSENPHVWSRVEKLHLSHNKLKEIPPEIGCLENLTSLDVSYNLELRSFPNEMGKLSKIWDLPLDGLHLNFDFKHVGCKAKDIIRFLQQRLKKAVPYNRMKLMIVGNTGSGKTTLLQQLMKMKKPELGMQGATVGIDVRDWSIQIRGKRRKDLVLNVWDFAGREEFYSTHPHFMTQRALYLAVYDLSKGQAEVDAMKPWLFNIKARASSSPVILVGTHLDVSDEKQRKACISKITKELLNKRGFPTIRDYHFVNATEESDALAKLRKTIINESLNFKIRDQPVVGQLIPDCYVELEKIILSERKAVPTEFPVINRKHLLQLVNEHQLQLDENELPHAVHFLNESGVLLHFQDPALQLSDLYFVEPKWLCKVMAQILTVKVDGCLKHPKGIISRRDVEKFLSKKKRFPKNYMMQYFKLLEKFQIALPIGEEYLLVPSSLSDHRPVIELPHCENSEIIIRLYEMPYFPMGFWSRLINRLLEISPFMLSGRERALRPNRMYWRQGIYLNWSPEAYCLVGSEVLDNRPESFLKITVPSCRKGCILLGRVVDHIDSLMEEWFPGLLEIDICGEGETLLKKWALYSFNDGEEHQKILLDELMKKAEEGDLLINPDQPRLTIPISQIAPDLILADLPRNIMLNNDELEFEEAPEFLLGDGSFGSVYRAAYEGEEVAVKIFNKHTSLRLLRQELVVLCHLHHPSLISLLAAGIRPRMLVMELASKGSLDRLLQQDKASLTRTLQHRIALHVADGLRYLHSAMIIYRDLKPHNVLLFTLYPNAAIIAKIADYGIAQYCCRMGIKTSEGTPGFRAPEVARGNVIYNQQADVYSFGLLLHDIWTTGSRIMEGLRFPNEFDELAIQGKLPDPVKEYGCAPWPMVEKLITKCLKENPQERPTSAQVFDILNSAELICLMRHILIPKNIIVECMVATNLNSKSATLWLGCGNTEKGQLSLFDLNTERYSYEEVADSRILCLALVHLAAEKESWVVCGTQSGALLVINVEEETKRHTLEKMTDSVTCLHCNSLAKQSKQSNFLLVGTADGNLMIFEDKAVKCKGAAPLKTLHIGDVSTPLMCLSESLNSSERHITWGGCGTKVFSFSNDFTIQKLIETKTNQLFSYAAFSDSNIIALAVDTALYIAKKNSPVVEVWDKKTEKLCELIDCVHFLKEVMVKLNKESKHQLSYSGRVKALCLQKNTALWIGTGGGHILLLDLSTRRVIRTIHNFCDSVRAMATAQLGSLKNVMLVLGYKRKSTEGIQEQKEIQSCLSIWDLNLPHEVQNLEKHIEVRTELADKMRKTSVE

Data set [12] has as its system Mus musculus. As to the kind of experiment: Effect on behavioral changes in 8 weeks old MitoPark mouse striatum assessed as dopamine level at 30 mg/kg/day administered for 3 weeks by HPLC analysis. Type of data set: functional. The method in brief: as §2
For data set [13], the system named is Mus musculus. As to the kind of experiment: Effect on behavioral phenotype in 11 weeks old MitoPark mouse assessed as decreased rearing behavior at 30 mg/kg/day administered for 6 weeks and measured after 60 mins. Type of data set: functional, organism-based. The method in brief:
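MitoPark mice, 5 weeks old, were allocated by baseline 60-min LMA to untreated diet or diet targeting 30 mg/kg/day (reformulated every 3 weeks). Wild-type littermates received vehicle diet. Body weight and food intake were recorded weekly. 60-min LMA (distance, rearing) was run at 8, 11, 14 and 17 weeks of age.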

For data set [14], the system named is Mus musculus. As to the kind of experiment: Effect on behavioral changes in 8 weeks old MitoPark mouse striatum assessed as HVA level at 30 mg/kg/day administered for 3 weeks by HPLC analysis. Type of data set: functional. Summed up:
as §2

The target in data set [15] is Leucine-rich repeat serine/threonine-protein kinase 2 (Mus musculus) (UniProt Q5S006). As to the kind of experiment: In vivo inhibition of LRRK2 in C57Bl/6 mouse brain assessed as decrease in pSer935 LRRK2 at 10 to 100 mg/kg, po measured after 1 hr by Western blotting analysis relative to control. Type of data set: functional, organism-based. The settings on record: dose 10-100 mg/kg. The method in brief: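 Male C57Bl/6 mice, 20-25 g. Single oral dose of 1-100 mg/kg suspended in 30% Captisol (10 mL/kg), or vehicle, given 1 h before CO2 euthanasia. Cortex frozen on dry ice and pSer935 LRRK2 read by Western blot. n = 5 per group.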

Activity calls are given as the source filed them. No cut-off for these calls is given here. Some results are limits rather than exact numbers.

As usually defined, the IC50 is the point on the concentration scale where inhibition reaches its midpoint. A lower IC50 goes with inhibition by little substance. A word on the inhibition: it is the relative decrease from the control value, in per cent. As usually defined, the fraction unbound is the share of the substance not bound to proteins or other matrix. Read a high fraction unbound as weak binding. A word on the Cmax: it is the highest concentration seen after dosing.

As to `C[C@@H]1CN(c2cc(-c3n[nH]c4ccc(OC5(C)CC5)cc34)ncn2)C[C@H](C)O1` [MLi-2], the Activity entry in data set [1] is on record as “Non-Toxic”; with Mus musculus [8], 1105 ng/g; in data set [10], “Non-Toxic”; in the data set on Mus musculus [12], 1114 ng/g; with Mus musculus [14] it was 267.6 ng/g. For the same molecule, the half-inhibitory concentration (IC50) in data set [2] amounted to 9.7 µM; in data set [7], 0.935 µM. Besides, the inhibition entry in data set [3] was “Active”. The fraction unbound in data set [4] is 0.009. Further, the Cmax in data set [5] turned out to be 716 nM. Moreover, in the data set on Mus musculus [6], the result was inactive. Moreover, in data set [9], the “Drug uptake(free)” value is given as 91.8 nM. Further, the inhibition entry was “Dose-Dependent Effect” in [11] and greater than 90% in data set [15]. The result in the data set on Mus musculus [13] was Active.
